According to ChEMBL document CHEMBL4196194, “De Novo Design of α-Helical Lipopeptides Targeting Viral Fusion Proteins: A Promising Strategy for Relatively Broad-Spectrum Antiviral Drug Discovery” (J Med Chem, 2018):
Activity calls are given as the source filed them. No cut-off for these calls is given here. Where a SMILES comes first, the peptide text is derived from it. [ ]: non-standard residue; d: D form. The star is where a group is joined. Palmitoyl = CCCCCCCCCCCCCCCC(=O)*; βAla = NCCC(=O)O

Columns and labels:
[1] = system: Rattus norvegicus; test: Volume of distribution at steady state in Sprague-Dawley rat at 5 mg/kg, iv administered as single dose by LC-MS/MS analysis; format: ADME, organism-based; details: in vivo
[2] = Cmax in Sprague-Dawley rat at 5 mg/kg, iv administered as single dose by LC-MS/MS analysis; format: ADME, organism-based; design: dose 5 mg/kg, route intravenous; details: in vivo
[3] = system: Influenza A virus; test: Binding affinity to influenza A virus hemagglutinin 2 synthetic peptide N66 assessed as changes in alpha-helical structures at 10 uM at pH 5 by CD spectroscopy
How it was run: (§1)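 Peptides at 10 μM final. HR1P incubated with test peptide 30 min at 25 °C in 10 mM phosphate, pH 7.4; N66 30 min at 30 °C in 10 mM sodium acetate/10 mM sodium phosphate/150 mM NaCl, pH 5.0; measured at 25 °C. Mean residue ellipticity; helicity from −33000 deg cm2 dmol−1 = 100%.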

[4] = biological target: Hemagglutinin (Influenza A virus (A/Puerto Rico/8/1934(H1N1))) (UniProt P03452); test: Inhibition of Influenza A virus (A/Puerto Rico/8/1934(H1N1)) Hemagglutinin 1-induced aggregation of chicken erythrocytes at 0.05 to 100 uM
Chain of Hemagglutinin (Influenza A virus (A/Puerto Rico/8/1934(H1N1))) (P03452 whole entry): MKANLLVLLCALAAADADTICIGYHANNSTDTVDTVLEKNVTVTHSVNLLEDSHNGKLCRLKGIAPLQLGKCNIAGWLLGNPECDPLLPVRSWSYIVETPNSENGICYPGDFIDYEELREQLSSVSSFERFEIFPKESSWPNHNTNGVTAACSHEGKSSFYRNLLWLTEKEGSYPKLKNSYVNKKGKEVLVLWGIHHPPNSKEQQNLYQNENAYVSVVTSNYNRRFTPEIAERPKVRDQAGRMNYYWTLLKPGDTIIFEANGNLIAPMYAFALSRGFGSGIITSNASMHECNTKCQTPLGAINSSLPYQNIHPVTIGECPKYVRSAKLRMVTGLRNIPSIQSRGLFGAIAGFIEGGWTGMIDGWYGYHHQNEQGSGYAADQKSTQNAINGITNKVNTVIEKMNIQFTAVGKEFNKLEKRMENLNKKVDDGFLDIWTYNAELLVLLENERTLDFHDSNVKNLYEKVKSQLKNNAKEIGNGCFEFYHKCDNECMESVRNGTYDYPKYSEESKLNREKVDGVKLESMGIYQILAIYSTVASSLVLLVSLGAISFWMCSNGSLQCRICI

[5] = system: Influenza A virus; test: Antiviral activity against Influenza A virus (A/Puerto Rico/8/1934(H1N1)) infected in HEK293T cells assessed as inhibition of viral replicon activity incubated for 30 hrs by dual-Glo luciferase assay; format: functional, organism-based; details: HEK-293T
How it was run: (§2)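 HEK293T cells (2.5 × 10^4/well) transfected with plasmids for NP, PB1, PB2, PA plus p0LN-S-Luc firefly and pRL-SV40 Renilla reporters; serially diluted compound added 6 h post-transfection, luciferase read after 30 h by Dual-Glo. Activity = firefly/Renilla ratio; % inhibition normalized to positive and negative controls, curve-fitted; three independent measurements.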

[6] = system: Rattus norvegicus; test: MRT (0 to t) in Sprague-Dawley rat at 5 mg/kg, iv administered as single dose by LC-MS/MS analysis; format: ADME, organism-based; details: in vivo
[7] = system: Influenza A virus; test: Binding affinity to influenza A virus hemagglutinin 2 synthetic peptide N66 at pH 5 by sedimentation velocity analysis
How it was run: (§3)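 Complexes at 150 μM final: with HR1P 30 min at 25 °C in 10 mM phosphate pH 7.4; with N66 30 min at 30 °C in sodium acetate/phosphate/NaCl pH 5.0. Sedimentation velocity at 280 nm, 3000 then 60000 rpm, 25 °C; c(s) distribution and molecular weight derived.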

[8] = system: Influenza A virus; test: Inhibition of influenza A virus infected in MDCK cells assessed as inhibition of viral load treated with compound at 0 to 2 hrs post-infection by RT-qPCR method based time of addition assay; format: functional
How it was run: (§4)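 MDCK cells (2.0 × 10^5/well) washed with PBS, virus adsorbed (MOI 0.05) 60 min at 4 °C, washed, then compound present only during 0–10, 0–2, 2–5, 5–8 or 8–10 h postinfection; cultured in fresh medium to 10 h, total RNA extracted, viral load by absolute one-step RT-qPCR; triplicate, versus PBS control.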

[9] = system: Influenza A virus; test: Binding affinity to influenza A virus hemagglutinin 2 synthetic peptide N66 at 75 uM incubated for 30 mins by Coomassie blue R250 staining based native polyacrylamide gel electrophoresis method
How it was run: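 Equimolar mix with N66 (150 μM each) in sodium acetate/phosphate/NaCl pH 5.0, 30 min at 30 °C; neutralized with 200 mM Tris pH 8.5, diluted 1:1 in Tris-glycine sample buffer, run on 15% Tris-glycine gel, running buffer pH 8.8 (90 V then 150 V, 2.5 h); Coomassie R250 stain.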

[10] = system: Influenza A virus; test: Inhibition of influenza A virus infected in MDCK cells assessed as inhibition of viral load treated with compound at 5 to 8 hrs post-infection by RT-qPCR method based time of addition assay; format: functional, organism-based; how it was run: as §4
[11] = system: Middle East respiratory syndrome-related coronavirus; test: Binding affinity to MERS-CoV spike protein synthetic peptide HR1P at 75 uM incubated for 30 mins by Coomassie blue R250 staining based native polyacrylamide gel electrophoresis method
How it was run: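 Equimolar mix with HR1P (150 μM each) in 10 mM phosphate pH 7.4, 30 min at 25 °C; diluted 1:1 in β-alanine–formic acid sample buffer, run on 15% β-alanine–formic acid gel at pH 3.4 (90 V then 150 V, 2.5 h); Coomassie R250 stain.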

[12] = Inhibition of MERS-CoV spike protein-mediated cell-cell fusion in 293T/MERS/EGPF cells assessed as reduction in cell fusion incubated for 4 hrs by inverted fluorescence microscopy; format: cell-based, Middle East respiratory syndrome-related coronavirus
How it was run: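 Huh-7 cells expressing DPP4 plated 5 × 10^4/well, 5 h at 37 °C; serially diluted peptide added, then 293T cells carrying MERS-CoV S and EGFP (or EGFP-only control cells), 1 × 10^4/well. After 4 h coculture at 37 °C, fused and unfused effector cells counted by fluorescence microscopy.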

[13] = Cytotoxicity in human TZM-bl cells; format: cell-based
[14] = system: Influenza A virus; test: Inhibition of influenza A virus infected in MDCK cells assessed as inhibition of viral load treated with compound at 8 to 10 hrs post-infection by RT-qPCR method based time of addition assay; format: functional, organism-based; how it was run: as §4
[15] = AUC (0 to t) in Sprague-Dawley rat at 5 mg/kg, iv administered as single dose by LC-MS/MS analysis; format: ADME, organism-based; details: in vivo
[16] = system: Influenza A virus; test: Binding affinity to influenza A virus hemagglutinin 2 synthetic peptide N66 assessed as melting temperature at 10 uM at pH 5 by CD spectroscopy
How it was run: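 Thermal unfolding by CD at 222 nm, 10–90 °C at 2 °C/min. Samples held 10 μM peptide: for HR1P in 10 mM phosphate pH 7.4; for N66 in 10 mM sodium acetate with 10 mM sodium phosphate and 150 mM NaCl, pH 5.0.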

[17] = biological target: Hemagglutinin (Influenza A virus (A/Puerto Rico/8/1934(H1N1))) (UniProt P03452); test: Inhibition of Influenza A virus (A/Puerto Rico/8/1934(H1N1)) Hemagglutinin 2-mediated hemolysis of chicken erythrocytes at acidic pH conditions
[18] = system: Influenza A virus; details: A/Puerto Rico/8/1934(H1N1), 0.1 to 1000 uM
[19] = system: Middle East respiratory syndrome-related coronavirus; test: Binding affinity to MERS-CoV spike protein synthetic peptide HR1P at pH 7.4 by sedimentation velocity analysis; how it was run: as §3
[20] = system: Middle East respiratory syndrome-related coronavirus; test: Binding affinity to MERS-CoV spike protein synthetic peptide HR1P assessed as changes in alpha-helical structures at 10 uM at pH 7.4 by CD spectroscopy; how it was run: as §1
[21] = system: Rattus norvegicus; test: Clearance in Sprague-Dawley rat at 5 mg/kg, iv administered as single dose by LC-MS/MS analysis; format: ADME, organism-based; details: in vivo
[22] = Cytotoxicity in MDCK cells assessed as reduction in cell viability incubated for 72 hrs by cell-titer-Glo cell viability assay; format: cell-based, Canis lupus familiaris; details: dog
[23] = Selectivity index, ratio of CC50 for cytotoxicity in MDCK cells to EC50 for antiviral activity against Influenza A virus (A/Hong Kong/8/1968([…])) infected in HEK293T cells; format: toxicity, cell-based; details: dog
[24] = system: Influenza B virus; test: Antiviral activity against Influenza B virus (B/Lee/40); format: functional, organism-based; details: B/Lee/1940
[25] = system: Influenza A virus; test: Antiviral activity against influenza A virus Hong Kong/8/1968(H3N2) infected in HEK293T cells assessed as inhibition of viral replicon activity incubated for 30 hrs by dual-Glo luciferase assay; format: functional, organism-based; details: HEK-293T; how it was run: as §2

CCCCCCCCCCCCCCCC(=O)NCCCC[C@H](NC(=O)CCNC(=O)[C@H](CCCCN)NC(=O)[C@H](CCCCN)NC(=O)[C@H](CCC(N)=O)NC(=O)[C@@H](NC(=O)[C@H](CCC(=O)O)NC(=O)[C@H](CCC(=O)O)NC(=O)[C@@H](NC(=O)[C@H](CCCCN)NC(=O)[C@H](CCCCN)NC(=O)[C@H](CCC(N)=O)NC(=O)[C@@H](NC(=O)[C@H](CCC(=O)O)NC(=O)[C@H](CCC(=O)O)NC(=O)[C@@H](NC(=O)[C@H](CCCCN)NC(=O)[C@H](CCCCN)NC(=O)[C@H](CCC(N)=O)NC(=O)[C@@H](NC(=O)[C@H](CCC(=O)O)NC(=O)[C@H](CCC(=O)O)NC(=O)[C@@H](NC(=O)[C@H](CCCCN)NC(=O)[C@H](CCCCN)NC(=O)[C@H](CCC(N)=O)NC(=O)[C@@H](NC(=O)[C@H](CCC(=O)O)NC(=O)[C@H](CCC(=O)O)NC(=O)[C@@H](NC(=O)[C@H](CCCCN)NC(=O)[C@H](CCCCN)NC(=O)[C@H](CCC(N)=O)NC(=O)[C@@H](NC(=O)[C@H](CCC(=O)O)NC(=O)[C@H](CCC(=O)O)NC(=O)[C@@H](NC(C)=O)[C@@H](C)CC)[C@@H](C)CC)[C@@H](C)CC)[C@@H](C)CC)[C@@H](C)CC)[C@@H](C)CC)[C@@H](C)CC)[C@@H](C)CC)[C@@H](C)CC)[C@@H](C)CC)C(N)=O (Ac-IEEIQKKIEEIQKKIEEIQKKIEEIQKKIEEIQKK[βAla]K(Palmitoyl)-NH2)
Vdss [1]: 0.1978 L/kg | Cmax [2]: 97.6 µg/mL | Activity [3]: Active | inhibition [4]: inactive | EC50 [5]: 1.73 µM | MRT(t) [6]: 4.1 h | Activity [7]: Active | inhibition (INH) [8]: 60% | Activity [9]: Active | inhibition [10]: inactive | Activity [11]: Active | EC50 [12]: 0.11 µM | CC50 [13]: > 100 µM | inhibition [14]: inactive | AUC(0-t) [15]: 235 µg·h/mL | Tm [16]: 83.1 °C | inhibition [17]: Active | inhibition [18]: inactive | Activity [19]: Active | Activity [20]: Active | CL [21]: 0.345 mL/min/kg | CC50 at 72 h [22]: > 100 µM | selectivity ratio [23]: > 143 | EC50 [24]: 1.87 µM | EC50 [25]: 0.7 µM
